Results on six compounds are retold here after ChEMBL document CHEMBL3853290, “Sesquiterpenoids Isolated from Two Species of the Asteriscus Alliance” (J Nat Prod, 2016).

A word on the IC50: it is the midpoint of a concentration-inhibition curve.

Some results are limits rather than exact numbers.

The first experiment deals with MOLT-3. The experiment is described as follows: (§1) Cytotoxicity against human MOLT3 cells assessed as cell growth inhibition after 72 hrs by MTT assay. The format is functional, cell-based.
Conditions: not given
In a few lines: (§2)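 Cells from DSMZ, grown in RPMI 1640 with 2 mM L-glutamine and 10% heat-inactivated FBS. 1 × 10^4 exponentially growing cells per well exposed to a range of compound concentrations. MTT (0.5 mg/mL) added, 4 h at 37 °C, then 10% SDS in 0.05 M HCl overnight at room temperature in the dark. Absorbance read at 570 nm. IC50 from nonlinear regression, means ± SE of ≥3 independent experiments in triplicate. Etoposide as positive control.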
Regarding `CC1(C)/C=C\C(=O)[C@@]2(C)O[C@H]2CCC2=C[C@@H]1OC2=O`, the “growth inhibition (GI)” value is “Dose-dependent effect”.

System in another experiment: not listed separately
The experiment is described as §1. To be noted: MOLT-3, 72 h. The format is functional, cell-based. In a few lines:
as §2
As for `COc1cc([C@@H]2c3cc4c(cc3[C@@H](O[C@@H]3O[C@@H]5CO[C@@H](C)O[C@H]5[C@H](O)[C@H]3O)[C@H]3COC(=O)[C@H]23)OCO4)cc(OC)c1O` [ETOPOSIDE], the IC50 came out at 0.7 µM.

Consider `CCO[C@H]1CCC2=C[C@H](OC2=O)C(C)(C)/C=C\C(=O)[C@H]1C`, for which the IC50 was above 10 µM.

For the compound `C/C1=C/CC[C@]23O[C@H]2[C@H](OC3=O)C(C)(C)/C=C/C1=O`, the concentration for half-maximal inhibition (IC50) is above 10 µM.

Turning to `CC1(C)C[C@@H]2C(=O)[C@](C)(O)/C=C\C[C@@H]3C(=O)O[C@H]1[C@@H]32`, the IC50 was above 10 µM.

`C[C@@H]1C(=O)/C=C\C(C)(C)[C@@H]2C=C(CC[C@@H]1O)C(=O)O2`: the IC50 is above 10 µM.

On to `CC1(C)/C=C\C(=O)[C@@]2(C)O[C@H]2CCC2=C[C@@H]1OC2=O`, for which the IC50 turned out to be 4.1 µM.

System in a further experiment: not listed separately
Nature of the experiment: Cytotoxicity against human HL60 cells assessed as cell growth inhibition after 72 hrs by MTT assay. The format is functional, cell-based. To be noted: HL-60, 72 h. In a few lines:
as §2
(In general: Formazan colour is commonly taken as a measure of viable cells.)
Take `COc1cc([C@@H]2c3cc4c(cc3[C@@H](O[C@@H]3O[C@@H]5CO[C@@H](C)O[C@H]5[C@H](O)[C@H]3O)[C@H]3COC(=O)[C@H]23)OCO4)cc(OC)c1O` [ETOPOSIDE]: the IC50 was found to be 0.5 µM.

Consider `CCO[C@H]1CCC2=C[C@H](OC2=O)C(C)(C)/C=C\C(=O)[C@H]1C`, for which the IC50 is above 10 µM.

Regarding `C/C1=C/CC[C@]23O[C@H]2[C@H](OC3=O)C(C)(C)/C=C/C1=O`, the IC50 was above 10 µM.

Regarding `CC1(C)C[C@@H]2C(=O)[C@](C)(O)/C=C\C[C@@H]3C(=O)O[C@H]1[C@@H]32`, the concentration for half-maximal inhibition (IC50) was above 10 µM.

In the case of `C[C@@H]1C(=O)/C=C\C(C)(C)[C@@H]2C=C(CC[C@@H]1O)C(=O)O2`, the IC50 was above 10 µM.

`CC1(C)/C=C\C(=O)[C@@]2(C)O[C@H]2CCC2=C[C@@H]1OC2=O`: the IC50 is 5.4 µM.
